The source of these data is ChEMBL document CHEMBL4477159, “Anti-inflammatory Actions of (+)-3'α-Angeloxy-4'-keto-3',4'-dihydroseselin (Pd-Ib) against Dextran Sulfate Sodium-Induced Colitis in C57BL/6 Mice” (J Nat Prod, 2016).

For test [1], the system named is Mus musculus. Kind of test: Antiinflammatory activity in DSS-induced C57BL/6 mouse acute colitis model assessed as lowering of IL-17A level at 300 mg/kg administered by oral gavage from day 5 to day 12 measured on day 13. It counts as functional, organism-based. In a few lines:
(§1)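 Colon tissue from DSS-colitis mice dosed by gavage (day 13 harvest) homogenized in lysis buffer and spun at 16000g, 4 °C, 15 min. Cytokines in supernatant measured by multiplex bead immunoassay and reported as pg/mL. Protein determined by Bradford with BSA standard. n = 8, mean ± SD.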

Test [2] has as its system Mus musculus. Kind of test: Antiinflammatory activity in DSS-induced C57BL/6 mouse acute colitis model assessed as lowering of IL-6 level at 300 mg/kg administered by oral gavage from day 5 to day 12 measured on day 13. It counts as functional, organism-based. In a few lines: as §1
The test system of test [3] is Mus musculus. Briefly: Antiinflammatory activity in DSS-induced C57BL/6 mouse acute colitis model assessed as lowering of disease activity index at 300 mg/kg administered by oral gavage from day 5 to day 12 measured on day 13 relative to DSS-treated control. It counts as functional, organism-based. In a few lines:
(§2)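 Colitis induced in C57BL/6 mice with 2.0% (w/v) DSS in drinking water for 5 days; controls got distilled water. Saline vehicle, Pd-Ib (30, 60 or 120 mg/kg/day) or SASP (300 mg/kg/day) given by gavage through day 12. Weight, stool consistency and bleeding monitored daily. DAI combines weight-loss, stool and bleeding scores. On day 13, colon measured from ileo-cecal junction to anal verge. n = 8, mean ± SD.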

The subject of test [4] is Mus musculus. Briefly: Antiinflammatory activity in DSS-induced C57BL/6 mouse acute colitis model assessed as protection against mucosal injury at 300 mg/kg administered by oral gavage from day 5 to day 12 measured on day 13 by hematoxylin/eosin staining-based microscopic analysis. It counts as functional, organism-based. In a few lines: (§3)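 DSS colitis (2% w/v, 5 days) with daily gavage of saline, Pd-Ib (30–120 mg/kg) or SASP (300 mg/kg) through day 12; sacrifice day 13. Colons rinsed in ice-cold PBS, fixed overnight in 4% paraformaldehyde, paraffin-embedded. 5 μm sections H&E stained and graded on a 0–10 histological scale. n = 8, mean ± SD.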

In test [5] the test system is RAW264.7. Kind of test: Inhibition of LPS-induced IL-6 production in mouse RAW264.7 cells at 5 to 20 ug/ml after 24 hrs by ELISA. It counts as functional, cell-based. The method, boiled down:
(§4)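 RAW264.7 cells incubated 24 h with Pd-Ib (0, 5, 10, 20, 40 μg/mL), with or without LPS 1 μg/mL. IL-6 in the culture supernatant quantified by ELISA.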
(An ELISA detects its analyte on a solid surface through an enzyme-linked reagent.)

The subject of test [6] is RAW264.7. Kind of test: Inhibition of LPS-induced JNK phosphorylation in mouse RAW264.7 cells at 5 to 40 ug/ml after 24 hrs by Western blot analysis. It counts as cell-based. The method, boiled down:
(§5)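 RAW264.7 macrophages (DMEM, 10% FBS, 37 °C, 5% CO2) treated with LPS 1 μg/mL alone or with Pd-Ib 5, 10, 20 or 40 μg/mL for 24 h. Lysates in RIPA buffer, 10% SDS-PAGE, immunoblotted for phospho and total STAT3, JNK, ERK and p38; β-actin loading control.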
For orientation: In western blotting, separated proteins are transferred to a membrane and probed.

Test [7] concerns Mus musculus. Briefly: Antiinflammatory activity in DSS-induced C57BL/6 mouse acute colitis model assessed as increase of IL-10 level at 30 to 120 mg/kg administered by oral gavage from day 5 to day 12 measured on day 13 relative to DSS-treated control. It counts as functional, organism-based.
Test [8] has as its target Signal transducer and activator of transcription 3 (Mus musculus) (UniProt P42227). Kind of test: Inhibition of LPS-induced STAT3 phosphorylation in mouse RAW264.7 cells at 40 ug/ml after 24 hrs by Western blot analysis. It counts as cell-based. The method, boiled down: as §5
Test [9] concerns Mus musculus. Kind of test: Antiinflammatory activity in DSS-induced C57BL/6 mouse acute colitis model assessed as lowering of IFN-gamma level administered by oral gavage from day 5 to day 12 measured on day 13. It counts as functional, organism-based. In a few lines:
as §1

Test [10] has as its system Mus musculus. Kind of test: Antiinflammatory activity in DSS-induced C57BL/6 mouse acute colitis model assessed as reduction in loss of body weight at 120 mg/kg administered by oral gavage after 9 days of induction. It counts as functional, organism-based. The method, boiled down: as §2
Test [11] has as its system RAW264.7. Briefly: Inhibition of LPS-induced IL-6 production in mouse RAW264.7 cells at 40 ug/ml after 24 hrs by ELISA. It counts as functional, cell-based. The method, boiled down: as §4
Test [12] concerns Mus musculus. Briefly: Antiinflammatory activity in DSS-induced C57BL/6 mouse acute colitis model assessed as lowering of MPO activity in colon homogenate at 30 to 120 mg/kg administered by oral gavage from day 5 to day 12 measured on day 13. It counts as functional, organism-based. The method, boiled down:
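Mice given DSS colitis and gavage treatment as above, sacrificed day 13. MPO activity in colon homogenate taken from the rate of optical density change; one unit gives an OD change of 1.0/min at 25 °C. Normalized to colon wet weight, expressed as units/mg tissue. n = 8.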

Test [13] has as its system Mus musculus. Briefly: Antiinflammatory activity in DSS-induced C57BL/6 mouse acute colitis model assessed as lowering of NO production at 30 to 120 mg/kg administered by oral gavage from day 5 to day 12 measured on day 13 by Griess assay. It counts as functional, organism-based. The method, boiled down: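 On day 13 after DSS colitis and gavage dosing, frozen colon weighed and homogenized in 0.5% hexadecyltrimethylammonium bromide (100 mg tissue/mL). Spun at 16000g, 4 °C, 15 min. Supernatant nitrite measured with Griess reagent. n = 8, mean ± SD.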

For test [14], the system named is Mus musculus. Kind of test: Antiinflammatory activity in DSS-induced C57BL/6 mouse acute colitis model assessed as increase of IL-4 level at 30 to 120 mg/kg administered by oral gavage from day 5 to day 12 measured on day 13 relative to DSS-treated control. It counts as functional, organism-based. The method, boiled down: as §1
For test [15], the system named is Mus musculus. Kind of test: Downregulation of elevated p-STAT3 level in colon homogenate of DSS-induced C57BL/6 mouse acute colitis model administered by oral gavage from day 5 to day 12 measured on day 13 by Western blot analysis. It counts as functional, organism-based. In a few lines: (§6)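 Colonic tissue extracts from DSS-colitis mice gavaged through day 12 and sacrificed day 13. Lysed in RIPA buffer (pH 7.4) with phosphatase/protease inhibitors, run on 10% SDS-PAGE and immunoblotted for STAT3, p-STAT3, p38 and p-p38. Blots stripped and reprobed for β-actin as loading control.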

The subject of test [16] is Mus musculus. Briefly: Antiinflammatory activity in DSS-induced C57BL/6 mouse acute colitis model assessed as lowering of IL-17A level administered by oral gavage from day 5 to day 12 measured on day 13. It counts as functional, organism-based. In a few lines: as §1
Test [17] relates to Mus musculus. Kind of test: Antiinflammatory activity in DSS-induced C57BL/6 mouse acute colitis model assessed as lowering of histological score at 30 to 120 mg/kg administered by oral gavage from day 5 to day 12 measured on day 13 by hematoxylin/eosin staining-based microscopic analysis. It counts as functional, organism-based. The method, boiled down: as §3
For test [18], the system named is Mus musculus. Briefly: Downregulation of elevated p-p38 level in colon homogenate of DSS-induced C57BL/6 mouse acute colitis model administered by oral gavage from day 5 to day 12 measured on day 13 by Western blot analysis. It counts as functional, organism-based. In a few lines: as §6
In test [19] the test system is Mus musculus. Briefly: Antiinflammatory activity in DSS-induced C57BL/6 mouse acute colitis model assessed as reduction in loss of body weight at 30 to 60 mg/kg administered by oral gavage after 9 days of induction. It counts as functional, organism-based. In a few lines: as §2
Test [20] has as its system Mus musculus. Briefly: Antiinflammatory activity in DSS-induced C57BL/6 mouse acute colitis model assessed as lowering of disease activity index at 120 mg/kg administered by oral gavage from day 5 to day 12 measured on day 13 relative to DSS-treated control. It counts as functional, organism-based. The method, boiled down: as §2
The subject of test [21] is Mus musculus. Kind of test: Antiinflammatory activity in DSS-induced C57BL/6 mouse acute colitis model assessed as lowering of IL-6 level administered by oral gavage from day 5 to day 12 measured on day 13. It counts as functional, organism-based. The method, boiled down: as §1
In test [22] the test system is Mus musculus. Briefly: Antiinflammatory activity in DSS-induced C57BL/6 mouse acute colitis model assessed as lowering of TNF-alpha level administered by oral gavage from day 5 to day 12 measured on day 13. It counts as functional, organism-based. The method, boiled down: as §1
Test [23] has as its system Mus musculus. Kind of test: Antiinflammatory activity in DSS-induced C57BL/6 mouse acute colitis model assessed as attenuation of shortening of colon length at 60 to 120 mg/kg administered by oral gavage from day 5 to day 12 measured on day 13. It counts as functional, organism-based. In a few lines:
as §2

Test [24] has as its system Mus musculus. Briefly: Antiinflammatory activity in DSS-induced C57BL/6 mouse acute colitis model assessed as protection against mucosal injury at 120 mg/kg administered by oral gavage from day 5 to day 12 measured on day 13 by hematoxylin/eosin staining-based microscopic analysis. It counts as functional, organism-based. The method, boiled down: as §3
For test [25], the target named is MAP kinase p38 (Mus musculus) (UniProt P47811+O08911+Q9WUI1+Q9Z1B7). Kind of test: Inhibition of LPS-induced p38 phosphorylation in mouse RAW264.7 cells at 5 to 40 ug/ml after 24 hrs by Western blot analysis. It counts as cell-based. In a few lines:
as §5

For test [26], the target named is Signal transducer and activator of transcription 3 (Mus musculus) (UniProt P42227). Kind of test: Inhibition of LPS-induced STAT3 phosphorylation in mouse RAW264.7 cells at 20 ug/ml after 12 hrs by Western blot analysis. It counts as cell-based. The method, boiled down:
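RAW264.7 cells given LPS 1 μg/mL with or without Pd-Ib 20 μg/mL for 0–24 h, then harvested and lysed. p-STAT3 and β-actin detected by Western blot.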

For test [27], the system named is RAW264.7. Briefly: Inhibition of LPS-induced ERK phosphorylation in mouse RAW264.7 cells at 5 to 40 ug/ml after 24 hrs by Western blot analysis. It counts as cell-based. In a few lines: as §5

Molecules are shown by their SMILES. Active and inactive are the calls of the source. The rule behind the calls is not given here.

Sequence of Signal transducer and activator of transcription 3 (Mus musculus) (P42227 whole entry): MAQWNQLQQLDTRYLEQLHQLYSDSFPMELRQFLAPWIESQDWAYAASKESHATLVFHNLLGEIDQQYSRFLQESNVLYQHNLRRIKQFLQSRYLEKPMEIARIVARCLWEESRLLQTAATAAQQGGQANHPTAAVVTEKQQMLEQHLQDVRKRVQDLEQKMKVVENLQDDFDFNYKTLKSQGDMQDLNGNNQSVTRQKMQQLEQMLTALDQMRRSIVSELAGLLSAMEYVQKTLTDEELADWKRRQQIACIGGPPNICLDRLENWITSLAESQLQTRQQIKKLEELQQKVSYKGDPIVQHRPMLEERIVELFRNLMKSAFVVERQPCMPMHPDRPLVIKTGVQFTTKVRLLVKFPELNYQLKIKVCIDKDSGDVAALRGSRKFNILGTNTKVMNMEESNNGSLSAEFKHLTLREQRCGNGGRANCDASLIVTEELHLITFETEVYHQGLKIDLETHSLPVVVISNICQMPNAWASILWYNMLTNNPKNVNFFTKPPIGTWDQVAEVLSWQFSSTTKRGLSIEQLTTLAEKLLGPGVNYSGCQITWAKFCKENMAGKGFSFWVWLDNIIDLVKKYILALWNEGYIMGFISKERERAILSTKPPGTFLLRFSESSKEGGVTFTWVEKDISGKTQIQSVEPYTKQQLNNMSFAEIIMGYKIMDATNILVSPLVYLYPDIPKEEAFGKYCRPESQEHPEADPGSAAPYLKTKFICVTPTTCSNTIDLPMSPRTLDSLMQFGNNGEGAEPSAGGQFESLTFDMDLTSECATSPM

Take `O=C(O)c1cc(/N=N/c2ccc(S(=O)(=O)Nc3ccccn3)cc2)ccc1O`: the result with Mus musculus [1], in the test with Mus musculus [2], with Mus musculus [3] and in the test on Mus musculus [4] was Active.
On to `C/C=C(/C)C(=O)O[C@H]1C(=O)c2c(ccc3ccc(=O)oc23)OC1(C)C`, for which the inhibition entry (with RAW264.7 [5]; with RAW264.7 [6]; in [8]; in [25]; in [26]) was “Active” in each case. Further, the outcome in the test with Mus musculus [7] and in the test with Mus musculus [19] was inactive. Besides, the Activity entry in the test with Mus musculus [9], with Mus musculus [15], in the test on Mus musculus [16], with Mus musculus [18], with Mus musculus [21] and with Mus musculus [22] was “Dose-dependent effect” in each case. Further, the outcome in the test on Mus musculus [10], in the test on Mus musculus [12], in the test on Mus musculus [13], with Mus musculus [14], with Mus musculus [17] and in the test on Mus musculus [20] was Active. Besides, the result in the test on Mus musculus [23] and with Mus musculus [24] was Active. The inhibition result in the test with RAW264.7 [11] and in the test on RAW264.7 [27] was “inactive” in each case.
